aDG glyco act: increases alpha dystroglycan glycosylation; Pro5-aDG cells, alpha-DG glycosylation AlphaScreen (IIH6); 0% Pro5, 100% B10-LARGE cell signal; activation, % at 10 µM; 360,000 tested, 0.22% active;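 active means activation of at least 8% versus controls, or a plate z-score of at least 8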;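 further: Pro5 are CHO cells carrying HIG-tagged alpha-DG that lacks glycosylation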
TPT1 inhibitor: inhibitors of Candida albicans tRNA 2'-phosphotransferase TPT1 | 300,000 tested, 0.81% active | recombinant caTPT1, FP RNA substrate dephosphorylation | inhibition, % at 5 µM;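 active means inhibition above the mean of all tested compounds plus 3 SD, set per screening campaign, cut at about 24% in these data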;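 further: plate controls were DMSO alone for no effect and ferristatin control at 100 nM for full effect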
HNF4A DNA FP: change in binding of human HNF4 alpha to DNA; AID 1224865; activity change, % at 10 µM; HNF4a-FITC DNA binding, fluorescence polarization, 1 h; P41235; 360,000 tested, 0.3% active; in the data active means activity change above about 30%, passing the limit was not always enough
Xi reactivation: reactivates the inactive X chromosome in mouse fibroblasts. XiGFP mouse fibroblasts, % GFP-positive cells imaging, 3 d; cells co-treated with 5-aza-dC sensitizer; scaled so ellipticine positive control = 100%. activation, % at 7.58 µM. 360,000 tested, 0.055% active. AID 743238;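 active means mean normalized replicate activation at least 10% and every replicate at or above 10%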;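 further: 0% = median of on-plate neutral control wells and 100% = ellipticine 6 µM median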
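System: SV40-immortalized XiGFP fibroblast cells, line 68-5-11 / Incubation: 3-day compound exposure, then 15 min fixation at room temperature / Compound: single concentration per compound, delivered by pin transfer / Buffer or medium: DMEM plus 5-aza-dC sensitizer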
Rpn11 inh: Rpn11 (human) deubiquitinase inhibition. O00487. human 26S proteasome, Ub4-pepOG fluorescence polarization; 20S core pre-blocked with epoxomicin. inhibition, % at 20 µM. 360,000 tested, 0.59% active. AID 588493;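 active means inhibition at 20 µM, scaled to each plate's controls, above about 33%, limit read from the data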
Target sequence (O00487 whole entry, looked up): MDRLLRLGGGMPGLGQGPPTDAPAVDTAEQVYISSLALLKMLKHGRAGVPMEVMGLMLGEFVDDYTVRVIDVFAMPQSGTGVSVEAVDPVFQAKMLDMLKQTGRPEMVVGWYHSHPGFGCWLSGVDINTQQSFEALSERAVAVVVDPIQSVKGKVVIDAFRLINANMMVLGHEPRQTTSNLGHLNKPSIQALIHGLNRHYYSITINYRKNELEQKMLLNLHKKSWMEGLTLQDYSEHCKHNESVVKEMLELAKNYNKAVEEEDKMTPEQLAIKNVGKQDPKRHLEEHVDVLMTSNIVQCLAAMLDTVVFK
CSN inh: CSN deneddylation inhibition; Purified CSN, SCF-Nedd8-OG deneddylation, fluorescence polarization; inhibition, % at 12.5 µM; 360,000 tested, 0.38% active;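 active means pattern-corrected inhibition above about 35%, with an unprinted fluorescence ratio check between 0.5 and 1.5, limit read from the data, passing the limit was not always enough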;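 further: 0% = enzyme with substrate and 100% = substrate without enzyme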
Target sequence (Q92905 whole entry, looked up, one chain of several): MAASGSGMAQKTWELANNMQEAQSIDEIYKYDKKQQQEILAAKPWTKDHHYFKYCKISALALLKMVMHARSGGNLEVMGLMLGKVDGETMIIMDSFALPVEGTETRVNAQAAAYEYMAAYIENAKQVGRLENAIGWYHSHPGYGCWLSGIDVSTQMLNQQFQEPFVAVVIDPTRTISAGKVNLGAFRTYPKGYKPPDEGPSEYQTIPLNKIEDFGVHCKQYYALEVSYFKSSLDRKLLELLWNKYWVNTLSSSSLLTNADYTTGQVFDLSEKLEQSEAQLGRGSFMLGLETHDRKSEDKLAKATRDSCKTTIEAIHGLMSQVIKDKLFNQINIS
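Test system: purified human Csn5 enzyme expressed in HEK293T cells. Amount: 0.24 nM enzyme. Reagent: SCFSkp2-Nedd8OG substrate at 10 nM final. Schedule: 90 min incubation of compound, enzyme and substrate at room temperature. Detection: fluorescence polarization. Read-out: % inhibition of substrate cleavage by Csn5.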
caTPT1 confirm: confirmation of Candida albicans TPT1 inhibitors; shares compounds with TPT1 inhibitor; recombinant caTPT1, fluorescence polarization, RNase T1 coupled; inhibition, % at 5 µM; 2,400 tested, 74% active; AID 2149;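 active means inhibition above the primary screen limit, the mean inhibition of all tested compounds plus 3 SD, cut at about 25% in these data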
RNase T1 inh: RNase T1 inhibition in TPT1 counter-screen. shares compounds with TPT1 inhibitor. AID 2153. 2,400 tested, 83% active. inhibition, % at 5 µM. RNase T1 cleavage, fluorescence polarization, 1536-well;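 active means inhibition above the solvent-only control well mean plus 3 SD, limit set per screening run, cut at about 23% in these data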;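 further: plate controls were DMSO wells with enzyme for no effect and wells without RNase T1 for full effect; inhibitors block cleavage so intact labeled substrate keeps polarization high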
* marks the source's active call; other numbers are inactive results; / = not tested or not shown. Shown are actives, neighbours in structure and some others; about 1.3% of the full set was active somewhere.

SMILES	aDG glyco act	TPT1 inhibitor	HNF4A DNA FP	Xi reactivation	Rpn11 inh	CSN inh	caTPT1 confirm	RNase T1 inh
COC(=O)c1c(-c2ccccc2Cl)noc1/C=C/N(C)C	0.0	131.1*	1.2	7.5	5.8	-1.2	28.1*	34.9*
CC(C)N1CCc2c(sc(NC(=O)c3ccc([N+](=O)[O-])o3)c2C(N)=O)C1	-0.7	0.7	3.6	1.3	-5.9	-0.7	/	/
Cc1ccc(NC(=O)C2CCCN(S(=O)(=O)c3ccc4c(c3)oc(=O)n4C)C2)nc1 (stereo unspecified)	0.3	-1.8	1.9	0.0	2.5	3.6	/	/
CCOC(=O)C1=C(C)NC(SCC(=O)OC)=C(C#N)C1c1ccc(C(=O)OC)cc1 (stereo unspecified)	-0.1	-0.4	2.2	0.0	-0.4	6.2	/	/
CC(=O)c1cc(NC(=O)c2cccc(C(F)(F)F)c2)c(=O)oc1/C=C/N(C)C	0.1	117.0*	128.8	/	/	50.1	121.6*	127.8*
CNC[C@@H]1Oc2ncc(/C=C/c3ccccc3)cc2C(=O)N([C@H](C)CO)C[C@H]1C	/	/	/	0.2	/	/	/	/
CCn1c(SCc2nc3sc(C(=O)O)c(C)c3c(=O)[nH]2)nc2ccccc21	-0.2	30.8*	-1.4	/	30.5	32.6	24.2*	27.5*
CC1=NN(c2ccccc2)C(=O)/C1=C\C=C1\N(C)c2ccccc2C1(C)C	0.1	61.2*	70.2*	-0.1	/	32.7	51.1*	63.7*
CCSC1=NSC2=NC(=O)/C(=C\c3coc4ccccc4c3=O)C(=N)N12	0.1	55.2*	51.5	0.2	8.6	-65.6	1.8	14.3
Cc1noc(C)c1NC(=O)Nc1ccc2c(c1)C(=O)N([C@H](C)CO)C[C@@H](C)[C@H](CN(C)C(=O)NC1CCCCC1)O2	/	/	/	0.1	/	/	/	/
C[C@@H]1CN([C@@H](C)CO)C(=O)c2cccc(NC(=O)c3nc4ccccc4s3)c2O[C@@H]1CN(C)Cc1ccncc1	/	/	/	-0.2	/	/	/	/
CN(C)c1ccc(C(=O)c2ccccc2)cc1	0.8	48.4*	-3.5	/	-0.6	0.1	8.0	13.2
O=C(NC(=S)Nc1ccc2[nH]c(=O)[nH]c2c1)c1ccccc1Cl	0.3	-0.2	2.5	0.1	10.9	1.5	/	/
CCN(CC)c1ccc(/C=C(\C#N)C(=O)NCc2ccccc2)cc1	0.0	89.3*	40.6*	/	-38.7	2.8	106.7*	113.7*
CN(C)C(=O)C[C@@H]1C=C[C@@H](NC(=O)NC2CCCCC2)[C@H](CO)O1	/	/	/	-0.2	/	/	/	/
COc1cc(NC(=O)C2=C(N3CCOCC3)/C(=C\c3ccc(N(C)C)cc3)CCC2)cc(OC)c1OC	0.2	32.1*	5.7	0.3	29.1	-1.6	20.7	25.7*
COc1ccccc1N1C(=O)C2C(C(=O)c3ccccc3)=NN(c3ccc(C)cc3)C2C1=O (stereo unspecified)	-0.1	51.0*	-23.0	0.0	-62.5	6.2	64.7*	73.3*
COc1ccccc1C#Cc1ccc2c(c1)O[C@@H](CN(C)Cc1ccccc1)[C@H](C)CN([C@@H](C)CO)S2(=O)=O	/	/	/	-0.1	/	/	/	/
c1coc(CNc2c3c(nc4ccccc24)CCC3)c1	1.4	25.5*	-13.0	/	-35.2	8.2	24.4*	34.7*
COc1ccc(N=C2O/C(=C/c3sc(=S)n(CC4CCCO4)c3O)N=C2C#N)cc1 (stereo unspecified)	0.3	45.0*	31.1	0.1	/	11.0	51.6*	61.1*
CCN1/C(=C\C=C(C(C)=O)C(C)=O)Sc2ccccc21	0.5	196.1*	192.0	0.0	/	130.4	167.3*	157.2*
O=c1c2ccccc2c(/C=N/NS(=O)(=O)c2ccccc2)c(O)n1-c1ccccn1	0.0	106.2*	119.8	0.0	/	79.7*	62.1*	78.4*
Cc1noc(C)c1NC(=O)N(C)C[C@H]1OCCCC[C@@H](C)Oc2ccc(NC(=O)NC(C)C)cc2C(=O)N([C@H](C)CO)C[C@H]1C	/	/	/	0.0	/	/	/	/
CCOC(=O)/C(C#N)=C(C)/C=C1\Sc2ccccc2N1CC	-0.6	48.8*	-33.2	0.1	/	-70.5	39.1*	50.2*
O=C1CC(NC(=O)c2ccc(Cl)cc2)C(=O)N1 (stereo unspecified)	0.0	133.3*	-2.3	0.0	4.6	-1.4	10.7	20.8
SMILES	aDG glyco act	TPT1 inhibitor	HNF4A DNA FP	Xi reactivation	Rpn11 inh	CSN inh	caTPT1 confirm	RNase T1 inh
CN(C)CCCN(C(=O)c1ccc(Br)s1)c1nc2cc3c(cc2s1)OCCO3	0.2	30.9*	0.6	0.0	-2.6	5.2	28.3*	30.5*
N#CC1=C(N)n2c(s/c(=C\c3cccs3)c2=O)=C(C#N)C1c1cccs1 (stereo unspecified)	0.7	54.0*	64.6	2.4	/	66.2*	42.2*	54.1*
O=C(c1ccc(N2CCCC2=O)cc1)N1CCOCC1	0.1	65.4*	-0.4	/	-9.4	-0.6	5.2	5.8
CCn1c(C)c(C2=CCN(S(=O)(=O)c3ccccc3)CC2)c2ccccc21	-0.1	27.6*	2.5	0.0	5.9	9.9	17.4	28.5*
C[C@@H]1CCCCO[C@H](CN(C)C(=O)Nc2ccc(F)cc2)[C@H](C)CN([C@H](C)CO)C(=O)c2cc(NC(=O)c3ccccc3)ccc2O1	/	/	/	-0.4	/	/	/	/
CCOC(=O)CC(=O)CSc1nc(-c2cccnc2)cc(C)c1C#N	0.0	1.2	4.2	/	1.4	-1.9	/	/
CC(C)Nc1nc(NC(C)C)nc(Oc2ccc(=O)n(C)n2)n1	-0.2	-4.2	1.9	-0.1	-1.1	5.4	/	/
COc1ccc2c3c([nH]c2c1)[C@@H](CO)N(C(=O)c1ccc(F)cc1)CC31CCN(C)CC1	/	/	/	0.2	/	/	/	/
O=C(c1ccco1)[C@@H]1[C@@H]2C(=O)N(c3ccc(F)cc3)C(=O)[C@@H]2[C@H]2C=Cc3ccccc3N21	0.3	30.0*	18.1	0.0	13.9	6.4	21.2	31.1*
C[C@@H]1CCCCO[C@@H](CN(C)C(=O)Nc2cccc3ccccc23)[C@H](C)CN([C@H](C)CO)C(=O)c2cc(NS(=O)(=O)c3ccc(F)cc3)ccc2O1	/	/	/	0.5	/	/	/	/
COCCCNCCCCOc1ccc(Br)cc1C	3.5	-6.2	0.5	1.5	3.1	-1.7	/	/
COc1cc(/C=C/C(=O)C2C(=O)C=C(C)OC2=O)cc(OC)c1O (stereo unspecified)	0.0	36.9*	-4.5	0.0	9.6	-0.3	17.9	28.0*
COc1ccc2c(c1)cc(C(=O)N/N=C/c1c(O)c(C(=O)O)cc3ccccc13)n2C	-0.4	51.3*	26.8	0.2	/	17.5	59.7*	64.9*
C[C@H](CO)N1C[C@H](C)[C@@H](CN(C)Cc2ccccc2)Oc2ncc(C3=CCCC3)cc2C1=O	/	/	/	-0.1	/	/	/	/
COCC(=O)Nc1ccc2c(c1)OC[C@@H](C)N(Cc1ccncc1)C[C@H](C)[C@@H](OC)CN(C)C2=O	/	/	/	0.6	/	/	/	/

Source: PubChem BioAssay
